# According to ChEMBL document CHEMBL4028848, “Discovery of N-{4-[5-(4-Fluorophenyl)-3-methyl-2-methylsulfanyl-3H-imidazol-4-yl]-pyridin-2-yl}-acetamide (CBS-3595), a Dual p38α MAPK/PDE-4 Inhibitor with Activity against TNFα-Related Diseases” (J Med Chem, 2017):
# Active and inactive are the calls of the source. No cut-off for these calls is given here.
# Tests used:
# [1] = target: Mitogen-activated protein kinase 1 (Homo sapiens) (UniProt P28482); assay: Inhibition of MAPK1 (unknown origin) at 10 uM
# Mitogen-activated protein kinase 1 (Homo sapiens), sequence (P28482 whole entry): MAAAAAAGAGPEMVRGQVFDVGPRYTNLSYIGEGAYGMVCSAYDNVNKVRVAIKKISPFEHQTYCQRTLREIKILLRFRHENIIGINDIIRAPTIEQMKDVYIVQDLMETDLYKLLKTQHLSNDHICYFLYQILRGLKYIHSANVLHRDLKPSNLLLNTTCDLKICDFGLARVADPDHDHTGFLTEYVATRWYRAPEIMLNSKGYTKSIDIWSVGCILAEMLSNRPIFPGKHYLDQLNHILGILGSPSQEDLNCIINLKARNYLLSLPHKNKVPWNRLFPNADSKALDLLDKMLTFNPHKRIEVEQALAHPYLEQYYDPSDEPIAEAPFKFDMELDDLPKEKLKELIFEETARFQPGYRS
# [2] = target: Mitogen-activated protein kinase 8 (Homo sapiens) (UniProt P45983); assay: Inhibition of JNK1alpha1 (unknown origin) at 10 uM
# Mitogen-activated protein kinase 8 (Homo sapiens), sequence (P45983 whole entry): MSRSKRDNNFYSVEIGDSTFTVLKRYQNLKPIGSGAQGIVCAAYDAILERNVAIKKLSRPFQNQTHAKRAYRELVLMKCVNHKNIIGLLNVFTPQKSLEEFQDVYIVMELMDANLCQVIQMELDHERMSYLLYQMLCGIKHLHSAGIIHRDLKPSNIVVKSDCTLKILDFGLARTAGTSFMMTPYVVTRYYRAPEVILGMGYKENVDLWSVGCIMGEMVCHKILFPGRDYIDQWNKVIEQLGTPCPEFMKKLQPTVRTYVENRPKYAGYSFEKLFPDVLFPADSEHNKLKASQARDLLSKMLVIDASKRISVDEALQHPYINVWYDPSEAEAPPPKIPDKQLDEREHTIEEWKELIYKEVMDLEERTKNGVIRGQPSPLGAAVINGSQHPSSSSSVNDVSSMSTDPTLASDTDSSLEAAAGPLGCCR
# [3] = target: Rho-associated protein kinase 2 (Homo sapiens) (UniProt O75116); assay: Inhibition of ROCK-2 (unknown origin) at 10 uM
# Rho-associated protein kinase 2 (Homo sapiens), sequence (O75116 whole entry, looked up): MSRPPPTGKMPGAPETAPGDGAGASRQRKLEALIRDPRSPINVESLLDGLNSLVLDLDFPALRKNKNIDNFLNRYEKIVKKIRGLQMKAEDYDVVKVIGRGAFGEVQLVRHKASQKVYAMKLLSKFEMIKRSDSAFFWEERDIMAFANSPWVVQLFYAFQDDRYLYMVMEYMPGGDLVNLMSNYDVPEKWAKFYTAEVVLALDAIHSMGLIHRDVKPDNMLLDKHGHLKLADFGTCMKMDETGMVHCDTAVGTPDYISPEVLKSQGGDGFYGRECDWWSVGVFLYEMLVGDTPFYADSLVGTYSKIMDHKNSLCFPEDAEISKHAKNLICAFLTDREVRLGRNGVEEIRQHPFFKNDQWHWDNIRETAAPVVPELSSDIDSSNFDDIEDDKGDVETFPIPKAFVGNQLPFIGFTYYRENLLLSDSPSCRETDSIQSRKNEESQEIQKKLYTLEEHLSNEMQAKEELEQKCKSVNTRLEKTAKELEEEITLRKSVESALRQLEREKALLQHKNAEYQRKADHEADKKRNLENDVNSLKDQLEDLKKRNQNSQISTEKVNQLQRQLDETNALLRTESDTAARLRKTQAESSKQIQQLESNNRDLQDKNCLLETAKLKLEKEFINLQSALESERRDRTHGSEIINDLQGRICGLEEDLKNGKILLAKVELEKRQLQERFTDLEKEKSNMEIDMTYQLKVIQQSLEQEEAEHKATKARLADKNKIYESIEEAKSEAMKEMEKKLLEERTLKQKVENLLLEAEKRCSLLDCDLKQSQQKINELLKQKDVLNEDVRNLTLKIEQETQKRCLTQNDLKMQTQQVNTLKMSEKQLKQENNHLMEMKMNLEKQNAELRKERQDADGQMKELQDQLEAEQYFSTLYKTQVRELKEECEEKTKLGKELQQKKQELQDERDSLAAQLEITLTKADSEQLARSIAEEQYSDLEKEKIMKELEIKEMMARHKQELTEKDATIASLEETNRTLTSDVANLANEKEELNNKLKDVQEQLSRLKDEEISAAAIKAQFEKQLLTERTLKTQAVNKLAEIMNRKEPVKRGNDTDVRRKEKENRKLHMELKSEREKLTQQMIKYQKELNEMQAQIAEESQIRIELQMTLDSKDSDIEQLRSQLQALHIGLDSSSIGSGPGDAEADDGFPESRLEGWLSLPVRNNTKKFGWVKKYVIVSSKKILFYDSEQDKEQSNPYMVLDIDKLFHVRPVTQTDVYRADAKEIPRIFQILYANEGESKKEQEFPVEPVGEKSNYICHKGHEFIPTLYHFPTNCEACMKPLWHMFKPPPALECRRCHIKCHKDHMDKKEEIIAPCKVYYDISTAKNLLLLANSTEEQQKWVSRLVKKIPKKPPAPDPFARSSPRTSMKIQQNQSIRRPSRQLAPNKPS
# [4] = target: Tyrosine-protein kinase Lck (Homo sapiens) (UniProt P06239); assay: Inhibition of Lck (unknown origin) at 10 uM
# Tyrosine-protein kinase Lck (Homo sapiens), sequence (P06239 2-509 limits assumed): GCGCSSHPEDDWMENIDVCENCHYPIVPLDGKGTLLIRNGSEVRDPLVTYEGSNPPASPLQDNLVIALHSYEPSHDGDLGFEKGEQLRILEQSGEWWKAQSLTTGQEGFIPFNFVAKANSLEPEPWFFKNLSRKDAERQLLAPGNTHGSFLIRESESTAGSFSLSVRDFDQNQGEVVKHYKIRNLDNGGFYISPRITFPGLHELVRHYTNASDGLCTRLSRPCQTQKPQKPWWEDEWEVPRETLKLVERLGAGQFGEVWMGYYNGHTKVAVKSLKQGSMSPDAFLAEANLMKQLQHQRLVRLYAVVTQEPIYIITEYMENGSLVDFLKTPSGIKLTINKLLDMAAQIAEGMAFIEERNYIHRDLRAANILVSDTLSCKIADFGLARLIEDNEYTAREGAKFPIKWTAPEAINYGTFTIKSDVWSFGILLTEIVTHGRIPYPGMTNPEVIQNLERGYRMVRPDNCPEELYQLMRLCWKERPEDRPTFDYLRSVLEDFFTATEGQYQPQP
# [5] = test system: Escherichia coli; assay: Genotoxicity in Escherichia coli in absence of S9 fraction by Ames test; type: toxicity
# Procedure, shortened: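 Bacterial reverse mutation (Ames) test in S. typhimurium and E. coli strains, run with and without S9 mix.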
# [6] = target: Casein kinase I isoform delta (Homo sapiens) (UniProt P48730); assay: Inhibition of CK1delta (unknown origin) at 10 uM relative to control
# Casein kinase I isoform delta (Homo sapiens), sequence (P48730 whole entry, looked up, canonical isoform): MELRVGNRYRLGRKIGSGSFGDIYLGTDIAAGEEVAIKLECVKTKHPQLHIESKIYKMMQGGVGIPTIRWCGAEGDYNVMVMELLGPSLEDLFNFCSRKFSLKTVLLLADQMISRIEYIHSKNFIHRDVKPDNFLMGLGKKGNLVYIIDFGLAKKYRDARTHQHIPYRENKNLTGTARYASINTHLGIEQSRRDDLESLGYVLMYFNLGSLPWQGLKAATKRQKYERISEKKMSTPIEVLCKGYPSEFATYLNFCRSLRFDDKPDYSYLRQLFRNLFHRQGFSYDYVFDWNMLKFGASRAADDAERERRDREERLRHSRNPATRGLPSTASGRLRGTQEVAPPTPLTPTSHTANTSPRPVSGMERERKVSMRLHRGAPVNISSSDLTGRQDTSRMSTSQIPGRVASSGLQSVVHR
# [7] = Drug metabolism in cynomolgus monkey liver microsomes assessed as 4-(4-(4-fluorophenyl)-1-methyl-2-(methylsulfinyl)-1H-imidazol-5-yl)pyridin-2-amine formation at 10 to 100 uM; type: ADME, Macaca fascicularis, microsome
# Procedure, shortened: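 Test compound incubated at 10, 30 and 100 μM with liver microsomes from rat, Cynomolgus monkey or human, and metabolites monitored.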
# [8] = Tmax in female Sprague-Dawley rat at 30 mg/kg, po by LC-MS/MS analysis; type: ADME, organism-based; conditions: in vivo
# [9] = test system: Rattus norvegicus; assay: In vivo inhibition of P38 MAPKalpha in Lewis rat assessed as decrease in LPS-stimulated TNFalpha level in serum at 10 mg/kg, po pretreated for 5 hrs followed by LPS addition measured after 1.5 hrs post dose; type: functional, organism-based
# Procedure, shortened: (§1)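 Lewis rats, n = 8/group: females dosed orally at 10 mg/kg at −1, −3 or −5 h relative to LPS challenge, plus one male group dosed at −1 h. Male and female vehicle controls were given at −1 h. Serum TNFα was measured after LPS and compared with vehicle.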
# [10] = test system: Rattus norvegicus; assay: In vivo inhibition of P38 MAPKalpha in Sprague-Dawley rat assessed as decrease in LPS-stimulated TNFalpha level in serum at 1 mg/kg, po pretreated for 1 hr followed by LPS addition measured after 2 hrs relative to control; type: functional
# Procedure, shortened: (§2)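 Sprague–Dawley rats (8/group) were dosed orally with vehicle or 1, 3 or 10 mg/kg. LPS 0.1 mg/kg i.v. was given 1 h after dosing. Blood was collected 2 h later and serum TNFα measured. Inhibition was calculated relative to the mean of vehicle-treated animals.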
# [11] = test system: Homo sapiens; assay: In vivo inhibition of p38 MAPKalpha in human whole blood assessed as decrease in LPS-stimulated TNFalpha level at 10 to 30 mg treated for 36 hrs followed by LPS stimulation; type: functional, organism-based
# Procedure, shortened: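 Ex vivo read-out in healthy volunteers after a single oral dose (10, 20 or 30 mg; placebo-controlled, single-blind, randomized). Blood drawn pre-dose and at 1, 2, 4, 9, 24 and 36 h post-dose was stimulated with LPS. TNFα release is expressed relative to the LPS-stimulated pre-dose sample of the same subject.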
# [12] = test system: Rattus norvegicus; assay: In vivo inhibition of P38 MAPKalpha in Sprague-Dawley rat assessed as decrease in LPS-stimulated TNFalpha level in serum at 3 mg/kg, po pretreated for 1 hr followed by LPS addition measured after 2 hrs relative to control; type: functional
# [13] = test system: Mus musculus; assay: Antiarthritic activity in human TNF transgenic mouse model assessed as reduction in cartilage damage at 20 to 50 mg/kg/day, po for 10 weeks; type: functional, organism-based
# Procedure, shortened: (§3)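 Heterozygous human TNF transgenic mice (8 per group) were dosed orally for ten weeks with 20 or 50 mg/kg/day as a methylcellulose suspension, alongside vehicle and infliximab i.p. controls. Joint swelling and grip strength were scored weekly, and hind paws were examined histologically at the end.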
# [14] = test system: Homo sapiens; assay: AUC (infinity) in human assessed as 4-(4-(4-fluorophenyl)-1-methyl-2-(methylsulfinyl)-1H-imidazol-5-yl)pyridin-2-amine formation at 20 mg, po administered as single dose; type: ADME, organism-based; set-up: dose 20 mg, time infinity, route oral; conditions: in vivo
# Procedure, shortened: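 Placebo-controlled, single-blind, randomized, consecutive-dosing study in healthy subjects given single oral doses, with 10 mg also given fasting and fed in a crossover. Plasma parent and active metabolite were measured predose and from 0.25 to 36 h post dose. PK parameters were derived from individual concentration–time profiles and reported as means.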
# [15] = Drug metabolism in human primary hepatocytes assessed as CBS-3733 formation at 10 to 100 uM; type: ADME, cell-based, Hepatocyte
# [16] = Tmax in male Sprague-Dawley rat at 30 mg/kg, po by LC-MS/MS analysis; type: ADME, organism-based; conditions: in vivo
# [17] = test system: Rattus norvegicus; assay: In vivo inhibition of P38 MAPKalpha in Sprague-Dawley rat assessed as decrease in LPS-stimulated TNFalpha level in serum at 10 mg/kg, po pretreated for 1 hr followed by LPS addition measured after 2 hrs relative to control; type: functional; procedure, shortened: as §2
# [18] = test system: Mus musculus; assay: In vivo inhibition of P38 MAPKalpha in BALB/c mouse assessed as decrease in LPS/GalN-stimulated TNFalpha level in plasma at 30 mg/kg, po administered via gavage pretreated for 1 hr followed by LPS/GalN addition measured after 1.5 hrs relative to control; type: functional
# Procedure, shortened: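 Male BALB/c mice, n = 6/group, given 3, 10 or 30 mg/kg orally by gavage 1 h before i.p. D-GalN (500 mg/kg) plus LPS (1.5 μg/kg). Blood was taken by cardiac puncture and plasma TNFα measured against a vehicle-only control.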
# [19] = target: Dual specificity mitogen-activated protein kinase kinase 4 (Homo sapiens) (UniProt P45985); assay: Inhibition of MKK4 (unknown origin) at 10 uM relative to control
# Dual specificity mitogen-activated protein kinase kinase 4 (Homo sapiens), sequence (P45985 whole entry): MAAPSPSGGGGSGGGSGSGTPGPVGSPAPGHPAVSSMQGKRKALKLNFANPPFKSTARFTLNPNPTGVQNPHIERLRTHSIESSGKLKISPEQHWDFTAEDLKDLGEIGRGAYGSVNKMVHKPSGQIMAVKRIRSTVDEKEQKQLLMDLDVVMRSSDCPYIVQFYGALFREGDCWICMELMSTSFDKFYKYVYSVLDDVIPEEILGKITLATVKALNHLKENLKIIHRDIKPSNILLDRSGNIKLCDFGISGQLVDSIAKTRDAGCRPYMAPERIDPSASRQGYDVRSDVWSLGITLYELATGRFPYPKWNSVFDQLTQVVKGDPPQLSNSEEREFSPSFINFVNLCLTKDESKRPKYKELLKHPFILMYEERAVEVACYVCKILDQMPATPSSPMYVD
# [20] = AUC (0 to t) in Beagle dog at 40 mg/kg, po by LC-MS/MS analysis; type: ADME, organism-based, Canis lupus familiaris; conditions: in vivo
# Procedure, shortened: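 Toxicokinetics from a maximum-tolerated-dose study in four Beagle dogs given 40 mg/kg orally. Plasma levels of both parent and its predominant metabolite were monitored.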
# [21] = test system: Mus musculus; assay: Antiarthritic activity in human TNF transgenic mouse model assessed as reduction in bone erosion at 20 to 50 mg/kg/day, po for 10 weeks; type: functional, organism-based; procedure, shortened: as §3
# [22] = test system: Rattus norvegicus; assay: Toxicity in rat assessed as excessive defecation at 30 to 300 mg/kg, po administered as single dose; type: organism-based; conditions: in vivo
# [23] = test system: Cynomolgus monkey; assay: Toxicity in cynomolgus monkey assessed as death at 6 to 20 mg/kg followed by after 1 week high dose treatment of 25 mg/kg at 1 week post first dose for 28 days followed by 2 weeks off without dosing; type: organism-based, Macaca fascicularis; conditions: in vivo
# Procedure, shortened: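 Cynomolgus monkeys, 32 in total, 3–5 per group. Dosed for 28 days with vehicle or 6, 12 or 20 mg/kg; the high dose was raised to 25 mg/kg/day after 1 week. Two males and two females from the control and high-dose groups were followed through a further 2-week treatment-free period. Deaths and clinical signs recorded.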
# [24] = AUC (0 to infinity) in male Sprague-Dawley rat at 30 mg/kg, po by LC-MS/MS analysis; type: ADME, organism-based; set-up: dose 30 mg/kg, time infinity, route oral; conditions: in vivo
# Procedure, shortened: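 Rats of each sex received a single oral dose of 30 mg/kg. Plasma concentration–time profiles of parent were determined separately for females and males.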
# [25] = test system: Rattus norvegicus; assay: In vivo inhibition of P38 MAPKalpha in Lewis rat assessed as decrease in LPS-stimulated TNFalpha level in serum at 10 mg/kg, po pretreated for 1 hr followed by LPS addition measured after 1.5 hrs post dose relative to control; type: functional; procedure, shortened: as §1
smiles,measurement,setting,value
Cn1c([S+](C)[O-])nc(-c2ccc(F)cc2)c1-c1ccnc(N)c1 (stereo not given),inhibition,[1],inactive
same,inhibition,[2],inactive
same,inhibition,[3],inactive
same,inhibition,[4],inactive
CC(=O)Nc1cc(-c2c(-c3ccc(F)cc3)nc([S+](C)[O-])n2C)ccn1 (stereo not given),Activity,[5],Non-Toxic
same,inhibition,[6],94%
same,Drug metabolism,[7],Metabolite_Detected
same,Tmax,[8],2 h
same,inhibition,[9],Active
same,inhibition in vivo at 1 mg/kg,[10],43%
same,inhibition,[11],Active
same,inhibition in vivo at 3 mg/kg,[12],88%
same,Activity,[13],Active
same,AUC,[14],6.1022 µM·h
same,Drug metabolism,[15],Metabolite_Detected
same,Tmax,[16],0.5 h
same,inhibition in vivo at 10 mg/kg,[17],96%
same,inhibition in vivo at 30 mg/kg,[18],95%
same,inhibition,[19],37%
same,AUC(0-t),[20],93.4 µM·h
same,Activity,[21],Active
same,Activity,[22],Toxic
same,Activity,[23],Non-Toxic
same,AUC(0-inf),[24],29.8 µM·h
same,inhibition in vivo at 10 mg/kg,[25],76%
